For 13 molecules, IC50 results are on record in ChEMBL document CHEMBL4371030, “Synthesis and antitumor activity of biotinylated camptothecin derivatives as potent cytotoxic agents” (Bioorg Med Chem Lett, 2019).

What all share (type): functional, cell-based
The test system of assay [1] is HL-60. Briefly: Cytotoxicity against human HL60 cells after 48 hrs by MTT assay. The conditions noted are these: HL-60, 48 h. In outline:
(§1)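 MTT viability read-out on a human tumour panel: HL-60 leukaemia, SMMC-7721 hepatoma, A-549 lung, MCF-7 breast and SW480 colon carcinoma. Camptothecin and cisplatin were run alongside as positive controls. Potency is reported as the half-maximal inhibitory concentration (IC50) in μmol L-1.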
In general terms: Tetrazolium dyes change colour on reduction, which living cells bring about.

In assay [2] the test system is SMMC-7721. Kind of assay: Cytotoxicity against human SMMC7721 cells after 48 hrs by MTT assay. The conditions noted are these: SMMC-7721, 48 h. An outline of the steps: as §1
Assay [3] relates to A549. Kind of assay: Cytotoxicity against human A549 cells after 48 hrs by MTT assay. Particulars: A549, 48 h. An outline of the steps: as §1
Assay [4] deals with MCF7. Briefly: Cytotoxicity against human MCF7 cells after 48 hrs by MTT assay. The conditions noted are these: MCF7, 48 h. An outline of the steps: as §1
The test system of assay [5] is SW480. Kind of assay: Cytotoxicity against human SW480 cells after 48 hrs by MTT assay. Particulars: SW480, 48 h. An outline of the steps:
as §1

As for `CCc1c2c(nc3ccccc13)-c1cc3c(c(=O)n1C2)COC(=O)[C@@]3(CC)OCc1cn(CCOCCOCCNC(=O)CCCC[C@@H]2SC[C@@H]3NC(=O)N[C@@H]32)nn1`, the IC50 in assay [1], in assay [2], in assay [3], in assay [4] and in assay [5] was > 40 µM throughout.

`CC[C@@]1(OC(=O)CCCC[C@@H]2SC[C@@H]3NC(=O)N[C@@H]32)C(=O)OCc2c1cc1n(c2=O)Cc2cc3ccccc3nc2-1`: the concentration for half-maximal inhibition (IC50) in assay [1] came to 2.3 µM; in assay [2] it was 7.69 µM; in assay [3], 3.47 µM; in assay [4], 18.2 µM; in assay [5], 12.5 µM.

Take `CC[C@@]1(OC(=O)CCCCCNC(=O)CCCC[C@@H]2SC[C@@H]3NC(=O)N[C@@H]32)C(=O)OCc2c1cc1n(c2=O)Cc2cc3ccccc3nc2-1`: the IC50 was 6.57 µM in assay [1]; 15.3 µM in assay [2]; 19.9 µM in assay [3]; 21.5 µM in assay [4]; > 40 µM in assay [5].

With `CCc1c2c(nc3ccccc13)-c1cc3c(c(=O)n1C2)COC(=O)[C@@]3(CC)OC(=O)CCCC[C@@H]1SC[C@@H]2NC(=O)N[C@@H]21`, the IC50 in assay [1] came to 1.81 µM; in assay [2], 3.28 µM; in assay [3], 1.14 µM; in assay [4] it was 4.26 µM; in assay [5], 8.73 µM.

With `CCc1c2c(nc3ccc(OC(=O)CCCCCNC(=O)CCCC[C@@H]4SC[C@@H]5NC(=O)N[C@@H]54)cc13)-c1cc3c(c(=O)n1C2)COC(=O)[C@]3(O)CC`, the half-inhibitory concentration (IC50) in assay [1] was found to be 0.76 µM; in assay [2], 1.14 µM; in assay [3], 0.23 µM; in assay [4], 0.4 µM; in assay [5] it was 1.48 µM.

As for `CC[C@@]1(OCc2cn(CCOCCOCCOCCOCCOCCNC(=O)CCCC[C@@H]3SC[C@@H]4NC(=O)N[C@@H]43)nn2)C(=O)OCc2c1cc1n(c2=O)Cc2cc3ccccc3nc2-1`, the 50% inhibitory concentration (IC50) in assay [1], in assay [2], in assay [3], in assay [4] and in assay [5] was > 40 µM throughout.

Consider `CC[C@@]1(O)C(=O)OCc2c1cc1n(c2=O)Cc2cc3ccccc3nc2-1` [CAMPTOTHECIN], for which the figures for the half-maximal inhibitory concentration (IC50) in assay [1], in assay [2] and in assay [5] were < 0.064 µM, 0.45 µM and 0.29 µM, respectively.

Consider `CC[C@@]1(OCc2cn(CCOCCOCCNC(=O)CCCC[C@@H]3SC[C@@H]4NC(=O)N[C@@H]43)nn2)C(=O)OCc2c1cc1n(c2=O)Cc2cc3ccccc3nc2-1`, for which the IC50 in assay [1] is 0.72 µM; in assay [2], 4.77 µM; in assay [3] it was 3.63 µM; in assay [4] it was 3.47 µM; in assay [5] it was 6.05 µM.

For the molecule `CCc1c2c(nc3ccccc13)-c1cc3c(c(=O)n1C2)COC(=O)[C@@]3(CC)OCc1cn(CCOCCOCCOCCOCCOCCNC(=O)CCCC[C@@H]2SC[C@@H]3NC(=O)N[C@@H]32)nn1`, the IC50 in assay [1] is 4.77 µM; in assay [2], 4.1 µM; in assay [3], 5.18 µM; in assay [4] it was 9.21 µM; in assay [5] it was 0.57 µM.

Regarding `CCc1c2c(nc3ccccc13)-c1cc3c(c(=O)n1C2)COC(=O)[C@@]3(CC)OC(=O)CCCCCNC(=O)CCCC[C@@H]1SC[C@@H]2NC(=O)N[C@@H]21`, the IC50 in assay [1] is 0.84 µM; in assay [2] it was 12.2 µM; in assay [3], 3.08 µM; in assay [4], 1.94 µM; in assay [5], 16.2 µM.

For `CC[C@@]1(O)C(=O)OCc2c1cc1n(c2=O)Cc2cc3cc(OC(=O)CCCCCNC(=O)CCCC[C@@H]4SC[C@@H]5NC(=O)N[C@@H]54)ccc3nc2-1`, the 50% inhibitory concentration (IC50) in assay [1] came to 1.14 µM; in assay [2], 1.85 µM; in assay [3], 0.75 µM; in assay [4] it was 0.34 µM; in assay [5], 0.45 µM.

As to `CC[C@@]1(O)C(=O)OCc2c1cc1n(c2=O)Cc2cc3cc(OC(=O)CCCC[C@@H]4SC[C@@H]5NC(=O)N[C@@H]54)ccc3nc2-1`, the IC50 in assay [1] is 3.19 µM; in assay [2], 3.32 µM; in assay [3], 1.23 µM; in assay [4] it was 2.3 µM; in assay [5], 0.55 µM.

As for `CCc1c2c(nc3ccc(OC(=O)CCCC[C@@H]4SC[C@@H]5NC(=O)N[C@@H]54)cc13)-c1cc3c(c(=O)n1C2)COC(=O)[C@]3(O)CC`, the half-inhibitory concentration (IC50) in assay [1] was 3.31 µM; in assay [2], 1.55 µM; in assay [3] it was 0.52 µM; in assay [4], 0.8 µM; in assay [5] it was 0.13 µM.

Usually IC50 stands for the concentration at which inhibition is half-maximal. Read a low IC50 as greater potency.
